Usually inhibition stands for the relative decrease from the control value, in per cent. As usually defined, the EC50 is the concentration needed to bring the measured effect to its halfway point. Lower therefore signals greater potency. A word on the logD: it is the decadic logarithm of the distribution of all forms, ionised or not, between an organic phase and buffer at a given pH. A lower logD goes with a more hydrophilic compound.

Calls of active or inactive are those of the source. The calls are words filed in the database; no cut-off is given here. Some results are limits rather than exact numbers.

For data set [1], the target named is T1, Pteridine reductase, putative (Trypanosoma brucei) (UniProt Q581W1).
T1 sequence (whole entry): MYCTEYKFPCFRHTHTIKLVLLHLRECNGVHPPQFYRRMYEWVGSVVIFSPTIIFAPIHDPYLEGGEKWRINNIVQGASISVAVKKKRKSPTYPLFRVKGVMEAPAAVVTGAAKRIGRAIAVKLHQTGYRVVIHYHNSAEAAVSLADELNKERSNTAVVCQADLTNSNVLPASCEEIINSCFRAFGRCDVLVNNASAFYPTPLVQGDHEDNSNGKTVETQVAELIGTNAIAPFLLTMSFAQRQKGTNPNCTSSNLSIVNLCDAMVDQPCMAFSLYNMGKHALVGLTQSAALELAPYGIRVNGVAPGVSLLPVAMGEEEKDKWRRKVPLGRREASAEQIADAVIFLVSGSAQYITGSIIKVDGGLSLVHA
The data set can be described thus: Inhibition of Trypanosoma brucei pteridine reductase 1 at 100 uM. The essentials: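 TbPTR1 activity followed by cytochrome c reduction coupled to enzymatic tetrahydrobiopterin production: 20 mM sodium citrate, 1 mM EDTA, H2B (0.35 μM), cytc (81 μM), NADPH (100 μM), pH 6.0. Absorbance at 550 nm read within the linear phase. Fragment hits tested once at 100 μM as percent inhibition.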

For data set [2], the target named is T2, Pteridine reductase, putative (Trypanosoma brucei, UniProt Q581W1).
T2 sequence (Q581W1 whole entry): T1 sequence (whole entry)
The data set can be described thus: Apparent inhibition of Trypanosoma brucei pteridine reductase 1-mediated reduction of cytochrome c. The conditions noted are these: read-out: Ki(app). The essentials:
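TbPTR1 activity read through cytochrome c reduction coupled to enzymatic H4B formation. Absorbance at 550 nm read within the linear phase. Kiapp derived by fitting a modified Morrison equation.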

In data set [3] the target is Bifunctional dihydrofolate reductase-thymidylate synthase (Trypanosoma brucei brucei) (UniProt Q27783). Description: Inhibition of Trypanosoma brucei DHFR-mediated reduction of cytochrome c at upto 500 uM. The method in brief: (§1)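 DHFR (T. brucei or human) activity followed by cytochrome c reduction coupled to enzymatic tetrahydrofolate production: 20 mM sodium citrate, 1 mM EDTA, H2F (4.4 μM), cytc (81 μM), NADPH (100 μM), pH 7.4. Absorbance at 550 nm read within the linear phase. Compounds tested up to 30 μM if PTR1 Kiapp below 1 μM, otherwise up to 500 μM.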

Data set [4] addresses T3, Dihydrofolate reductase (Homo sapiens) (UniProt P00374).
T3 sequence (whole entry): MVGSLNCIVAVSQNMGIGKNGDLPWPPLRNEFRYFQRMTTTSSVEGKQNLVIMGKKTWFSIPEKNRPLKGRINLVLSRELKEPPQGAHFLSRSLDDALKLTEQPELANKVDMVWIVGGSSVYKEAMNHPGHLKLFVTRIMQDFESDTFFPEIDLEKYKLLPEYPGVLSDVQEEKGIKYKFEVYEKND
Description: Inhibition of human DHFR-mediated reduction of cytochrome c at upto 500 uM. The essentials: as §1

Data set [5] concerns the target Bifunctional dihydrofolate reductase-thymidylate synthase (Trypanosoma brucei brucei) (UniProt Q27783). The data set can be described thus: Inhibition of Trypanosoma brucei DHFR-mediated reduction of cytochrome c at upto 30 uM. The essentials:
as §1

Data set [6] has as its target T3, Dihydrofolate reductase (Homo sapiens). The data set can be described thus: Inhibition of human DHFR-mediated reduction of cytochrome c at upto 30 uM. The essentials: as §1
Another data set has as its system Trypanosoma brucei. The data set can be described thus: Antitrypanosomal activity against Trypanosoma brucei by cell culture assay. In kind it is functional, organism-based.
The nature of data set [7]: Distribution coefficient, log D of the compound. The conditions noted are these: octanol/water. In kind it is physicochemical.

Chain of Bifunctional dihydrofolate reductase-thymidylate synthase (Trypanosoma brucei brucei) (Q27783 whole entry, looked up): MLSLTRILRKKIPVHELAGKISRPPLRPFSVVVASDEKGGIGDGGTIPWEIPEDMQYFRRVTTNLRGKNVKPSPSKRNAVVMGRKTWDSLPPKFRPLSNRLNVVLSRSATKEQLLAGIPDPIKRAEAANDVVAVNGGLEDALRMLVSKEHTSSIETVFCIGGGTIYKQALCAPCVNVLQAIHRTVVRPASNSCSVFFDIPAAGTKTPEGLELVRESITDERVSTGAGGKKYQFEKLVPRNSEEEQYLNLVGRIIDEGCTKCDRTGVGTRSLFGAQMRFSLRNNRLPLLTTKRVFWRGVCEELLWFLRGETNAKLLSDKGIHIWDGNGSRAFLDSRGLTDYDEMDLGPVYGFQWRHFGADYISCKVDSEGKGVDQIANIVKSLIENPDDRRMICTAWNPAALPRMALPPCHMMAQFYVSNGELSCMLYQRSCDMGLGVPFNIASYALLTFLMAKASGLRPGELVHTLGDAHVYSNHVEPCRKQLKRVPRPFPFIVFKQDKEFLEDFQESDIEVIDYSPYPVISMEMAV

`O=C(Nc1ncnc2nc[nH]c12)c1ccccc1`: in data set [1], the inhibition was 4.5%.
Turning to `c1ccc(CCNc2ncnc3[nH]cnc23)cc1`, in data set [1], the inhibition was determined as 66.4%.
For the compound `CC(C)c1n[nH]c(N)n1`, the inhibition in data set [1] came to 3.9%.
In the case of `Nc1nc(-c2ccc3c(c2)CCC3)cs1`, in data set [1], the inhibition is 32.3%.
`CC(Nc1c[nH]c(=O)[nH]c1=O)c1ccccc1` (centres undefined): in data set [1], the inhibition is 17.4%.
For the compound `Nc1nc(-c2ccc(O)cc2)cs1`, in data set [1], the inhibition was 43.2%.
With `CCn1c(N)nc2ccccc21`, the Ki in data set [2] was greater than 200 µM. In addition, the inhibition result in data set [3] and in data set [4] was “inactive” throughout.
In the case of `Nc1nc(CCc2n[nH]c(N)n2)n[nH]1`, the inhibition in data set [1] is 6.9%.
`Nc1nc2ccccc2n1Cc1ccc(Cl)c(Cl)c1`: in data set [2], the Ki was 0.4 µM. Moreover, the inhibition result in data set [5] and in data set [6] was “inactive” each time.
For `Oc1ncc(/N=C/c2ccccc2)c(O)n1`, the inhibition in data set [1] came to 22.8%.
For the compound `Cc1ccc(-c2n[nH]c(N)n2)cc1`, in data set [1], the inhibition is 20.2%.
Take `Cc1[nH]c(=O)[nH]c(=O)c1Cc1ccccc1`: in data set [1], the inhibition was -0.3%.
As to `COC(=O)c1ccc2nc(N)sc2c1`, the Ki in data set [2] came to 21.1 µM. The inhibition result in data set [3] and in data set [4] was “inactive” in each case.
Consider `Nc1nc2cccc(-c3ccccc3)c2n1Cc1ccc(Cl)c(Cl)c1`, for which the Ki in data set [2] turned out to be 0.007 µM. Also, the inhibition entry in data set [5] and in data set [6] was “inactive” each time. A half-maximal effect in the data set on Trypanosoma brucei (EC50) was put at 10 µM. The compound further showed a logD in data set [7] of 3.7.
For `c1nc(NCC2CCCO2)c2nc[nH]c2n1` (centres undefined), the inhibition in data set [1] stood at 25.1%.
Same read-out and setting: to `Nc1nnc(-c2ccc(Cl)cc2Cl)[nH]1` belongs 18.8%; to `CC(C)CSc1n[nH]c(N)n1`, 0.9%; to `CNc1nc(N)c(C(=O)c2ccccc2)s1`, 18.1%.
With `Cc1cc(C)n(-c2cc(=O)[nH]c(=O)[nH]2)n1`, the inhibition in data set [1] is -4%.
On to `Nc1nc(Cc2nnc(N)[nH]2)n[nH]1`, for which, in data set [1], the inhibition came to 11.4%.
Regarding `Nc1nc2ccccc2n1CCc1ccccc1`, the inhibition result in data set [3] and in data set [4] was “inactive” each time.
For the compound `O=C(Cc1ccccc1Cl)Nc1c[nH]c(=O)[nH]c1=O`, the inhibition in data set [1] was 21%.
Consider `Nc1nc(CNC(=O)c2ccccc2)n[nH]1`, for which, in data set [1], the inhibition stood at 10.7%.
Take `Nc1nc(SCC(=O)NCc2ccco2)n[nH]1`: the inhibition in data set [1] worked out at 3.3%.
In the case of `O=C(Nc1c[nH]c(=O)[nH]c1=O)c1ccccc1F`, the inhibition in data set [1] amounted to 7.9%.
Consider `Nc1nc(-c2ccc(Br)cc2)n[nH]1`, for which, in data set [1], the inhibition was -0.8%.
As to `Nc1nc2cccc(Cl)c2n1Cc1ccc(Cl)c(Cl)c1`, in data set [2], the Ki worked out at 0.51 µM. The inhibition result in data set [5] and in data set [6] was “inactive” throughout.
Take `Nc1nnc(SCC(=O)NCc2ccc3c(c2)OCO3)[nH]1`: in data set [1], the inhibition was determined as 38.5%.
For the compound `CCc1n[nH]c(N)n1`, in data set [1], the inhibition was -3.5%.
`CC(C)CC(=O)Nc1c[nH]c(=O)[nH]c1=O`: the inhibition in data set [1] turned out to be 5%.
For the compound `COc1ccccc1-c1nnc(N)[nH]1`, the inhibition in data set [1] was 19.8%.
As to `Nc1nc(C2CCCCC2)n[nH]1`, the inhibition in data set [1] is 45.1%.
`Nc1nc2ccc(Cl)cc2[nH]1`: in data set [2], the Ki was determined as 10.6 µM. The inhibition in data set [1] was found to be 72.3%. In data set [3], the inhibition result is “inactive”. Besides, the outcome in data set [4] was inactive.
`O=c1[nH]cc(/N=C/c2ccc(Br)cc2)c(=O)[nH]1`: the inhibition in data set [1] was 4.5%.
In the case of `CNc1nc(N)c(C(=O)C(C)(C)C)s1`, the inhibition in data set [1] is 23%.
For `Nc1nc(-c2ccncc2)cs1`, in data set [1], the inhibition worked out at 31.3%.
Consider `CCCOc1cccc2nc(N)n(Cc3ccc(Cl)c(Cl)c3)c12`, for which, in data set [2], the Ki came out at 0.047 µM. Further, the inhibition entry in data set [5] and in data set [6] was “inactive” in each case.
As for `O=c1[nH]c(=O)c2c(-c3ccccc3)csc2[nH]1`, the inhibition in data set [1] stood at 36.3%.
Same read-out and setting: to `N#Cc1ccc(CSc2nnc(N)s2)cc1` belongs 23.1%; to `O=c1[nH]cc(COCc2ccccc2)c(=O)[nH]1`, 5.7%.
Same read-out and setting: to `Cc1ccc(CSc2n[nH]c(N)n2)c(C)c1` belongs 17.6%.
As to `Nc1nc(-c2ccccc2Cl)n[nH]1`, the inhibition in data set [1] came out at 9.3%.
Regarding `Nc1nc(NCc2ccc(F)cc2)n[nH]1`, the inhibition in data set [1] amounted to 19.3%.
As to `Nc1nc2ccc(C(=O)N3CCCCC3)cc2s1`, the Ki in data set [2] stood at 141 µM. Moreover, in data set [1], the inhibition was found to be 49.9%. Moreover, the inhibition result in data set [3] and in data set [4] was “inactive” in each case.
As for `O=c1cc(Nc2ccc(Cl)cc2)[nH]c(=O)[nH]1`, the inhibition in data set [1] was found to be 11.8%.
For the compound `Nc1nc2ccccc2[nH]1`, in data set [2], the Ki turned out to be 288 µM. The inhibition entry in data set [3] and in data set [4] was “inactive” in each case.
`OCCNc1ncnc2[nH]cnc12`: in data set [1], the inhibition was 5.9%.
For the compound `Cc1cccc(-c2ccc3nc(N)[nH]c3c2)c1`, in data set [2], the Ki was 9.8 µM. For the same compound, the inhibition entry in data set [3] and in data set [4] was “inactive” each time.
With `Cc1ccc(CNc2n[nH]c(N)n2)cc1`, the inhibition in data set [1] is 44.2%.
